Numbered stars: 1 amine (or outer) side, 2 acyl side, 3 side chain; on linkers, the order of the positions; unused ones are H or OH. Bridge positions count the residues as written; N and C are the ends. Square brackets hold non-standard residues; d marks the D form. Peptide text beside a SMILES is read from it. I, II: the chains in the order shown. * marks the point of attachment. X3 = CC[C@H](C)[C@@H](C(=O)*)N(C(=O)[C@H](CCCNC(=N)N)NC(=O)CCCCCNC(=O)[C@@H](N)CCCNC(=N)N)C(=O)[C@H](CCCNC(=N)N)NC(=O)CCCCCNC(=O)[C@@H](N)CCCNC(=N)N; Succinimide(1-C2H4CO,3-yl) = O=C1CC([*:1])C(=O)N1CCC(=O)[*:2]; X2 = O=C(OCCOCCN[*:1])[*:2]
Legend:
Escherichia coli [1] = experiment: Antibacterial activity against multi-drug resistant Escherichia coli NMI 3548/14 assessed as reduction in microbial growth incubated for 20 hrs; type: functional
Outline: (§1)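 Broth microdilution MIC (modified Hancock protocol) in non-binding polystyrene plates. Inoculum ~2 × 10^5 CFU/mL in Mueller-Hinton broth with Mg²⁺ and Ca²⁺ at 4 mg/L each. Compounds dissolved in water, diluted in 0.01% acetic acid/0.2% BSA (final), added as 10× stocks. Covered plates incubated 20 h at 35 °C (± 2 °C) with 220 rpm circular shaking before MIC read.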

Escherichia coli [2] = experiment: Antibacterial activity against multi-drug resistant Escherichia coli NMI 3898/15 assessed as reduction in microbial growth incubated for 20 hrs; type: functional; outline: as §1
Escherichia coli [3] = experiment: Antibacterial activity against Escherichia coli lacking a functional SbmA assessed as reduction in microbial growth incubated for 20 hrs
Outline: (§2)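 Broth microdilution MIC after a modified Hancock protocol for cationic peptides, in non-binding polystyrene plates. Inoculum ~2 × 10^5 CFU/mL in Mueller-Hinton broth with Mg²⁺ and Ca²⁺ at 4 mg/L each. Compounds dissolved in water, diluted in 0.01% acetic acid, 0.2% BSA (final), added as 10× aliquots. Covered plates incubated 20 h at 35 °C (± 2 °C) with shaking at 220 rpm. MIC read as lowest inhibiting concentration.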

Staphylococcus aureus = experiment: Antibacterial activity against Staphylococcus aureus ATCC 29213 assessed as reduction in microbial growth incubated for 20 hrs; type: functional; outline: as §2
Escherichia coli [4] = experiment: Antibacterial activity against Escherichia coli ATCC 25922 assessed as reduction in microbial growth incubated for 20 hrs; type: functional; outline: as §1
Klebsiella pneumoniae [5] = experiment: Antibacterial activity against multi-drug resistant Klebsiella pneumoniae NMI 2697/14 assessed as reduction in microbial growth incubated for 20 hrs; type: functional; outline: as §1
Acinetobacter baumannii [6] = experiment: Antibacterial activity against Acinetobacter baumannii NMI 3658/17 assessed as reduction in microbial growth incubated 20 hrs; type: functional; outline: as §2
Pseudomonas aeruginosa [7] = experiment: Antibacterial activity against multi-drug resistant Pseudomonas aeruginosa NMI 506/17 assessed as reduction in microbial growth incubated for 20 hrs; type: functional; outline: as §1
Pseudomonas aeruginosa [8] = experiment: Antibacterial activity against Pseudomonas aeruginosa PAO1 assessed as reduction in microbial growth incubated for 20 hrs; type: functional; outline: as §2
Acinetobacter baumannii [9] = experiment: Antibacterial activity against Acinetobacter baumannii ATCC 19606 assessed as reduction in microbial growth incubated for 20 hrs; type: functional; outline: as §2
Klebsiella pneumoniae [10] = experiment: Antibacterial activity against multi-drug resistant Klebsiella pneumoniae NMI 3081/09 assessed as reduction in microbial growth incubated for 20 hrs; type: functional; outline: as §1
Klebsiella pneumoniae [11] = experiment: Antibacterial activity against Klebsiella pneumoniae ATCC 13883 assessed as reduction in microbial growth incubated for 20 hrs; type: functional; outline: as §2
Pseudomonas aeruginosa [12] = experiment: Antibacterial activity against Pseudomonas aeruginosa ATCC 27853 assessed as reduction in microbial growth incubated for 20 hrs; type: functional; outline: as §2
[13] = Hemolytic activity against RBC (unknown origin) at 100 uM; type: ADME, cell-based, Erythrocyte; settings: red blood cells (erythrocytes); read-out: Activity
[14] = Ratio of MIC for Escherichia coli lacking functional SbmA to MIC for Escherichia coli ATCC 25922
[15] = ATCC 19606 = CIP 70.34 = JCM 6841, 20 h

Row | Compound | MIC (Escherichia coli [3]) | MIC (Escherichia coli [1]; NMI 3548/14, 20 h) | MIC (Escherichia coli [2]; NMI 3898/15, 20 h) | MIC (Staphylococcus aureus; ATCC 29213, 20 h) | MIC (Escherichia coli [4]; ATCC 25922, 20 h) | MIC (Klebsiella pneumoniae [5]; NMI 2697/14, 20 h) | hemolysis at 100 µM [13] | MIC (Pseudomonas aeruginosa [8]; PAO1, 20 h) | MIC (Acinetobacter baumannii [9]; [15]) | MIC (Klebsiella pneumoniae [10]; NMI 3081/09, 20 h) | MIC (Klebsiella pneumoniae [11]; ATCC 13883, 20 h) | further results
1 | COLISTIN | 0.5 mg/L | – | – | – | – | – | – | – | – | – | – | MIC (Escherichia coli [1]): 4 mg/L; MIC (Escherichia coli [2]): 2 to 4 mg/L; MIC (Staphylococcus aureus): > 16 mg/L; MIC (Escherichia coli [4]): 0.125 to 0.5 mg/L; MIC (Klebsiella pneumoniae [5]): > 16 mg/L; MIC (Acinetobacter baumannii [6]): > 16 mg/L; MIC (Pseudomonas aeruginosa [7]): > 16 mg/L; MIC (Pseudomonas aeruginosa [8]): 0.5 mg/L; MIC (Acinetobacter baumannii [9]; ATCC 19606 = CIP 70.34 = JCM 6841): 0.25 mg/L; MIC (Klebsiella pneumoniae [10]): 0.25 to 1 mg/L; MIC (Klebsiella pneumoniae [11]): 2 to 4 mg/L; MIC (Pseudomonas aeruginosa [12]): 0.25 mg/L
2 | CC[C@@H](C)[C@@H](NC(=O)[C@H]1CCCN1C(=O)[C@@H](CCCNC(=N)N)NC(=O)[C@H]1CCCN1C(=O)[C@@H](Cc1cnc[nH]1)NC(=O)[C@@H](CO)NC(=O)[C@H](NC(=O)[C@H]1CCCN1C(=O)[C@@H](CCCNC(=N)N)NC(=O)[C@H]1CCCN1C(=O)[C@@H](CO)NC(=O)[C@@H](Cc1ccc(O)cc1)NC(=O)[C@H]1CCCN1C(=O)[C@@H](CCCNC(=N)N)NC(=O)[C@H]1CCCN1C(=O)[C@@H](CCCNC(=N)N)NC(=O)CCCCCNC(=O)[C@H](N)CCCNC(=N)N)[C@H](C)O)C(=O)N[C@H](CCCNC(=N)N)C(=O)N[C@@H](C(=O)N[C@H](CS)C(=O)N[C@@H](C(=O)N[C@H](CS)C(=O)N[C@H](C)C(=O)N[C@@H](C(=O)N[C@H](C)C(=O)N[C@H](CS)C(=O)N[C@@H](C(=O)N[C@@H](CS)C(=O)N[C@@H](C(N)=O)[C@H](C)O)[C@H](C)O)[C@H](C)O)[C@H](C)O)C(C)C | > 64 mg/L | 64 mg/L | > 64 mg/L | > 64 mg/L | > 64 mg/L | > 64 mg/L | < 1% | > 64 mg/L | > 64 mg/L | > 64 mg/L | 8 to 16 mg/L | Ratio [14]: > 16
3 | CC[C@H](C)[C@H](NC(=O)[C@H](CCCCN)NC(=O)[C@H]([C@@H](C)CC)N(C(=O)[C@H](CCCNC(=N)N)NC(=O)CCCCCNC(=O)[C@@H](N)CCCNC(=N)N)C(=O)[C@H](CCCNC(=N)N)NC(=O)CCCCCNC(=O)[C@@H](N)CCCNC(=N)N)C(=O)N[C@@H](CC(C)C)C(=O)N[C@@H](Cc1ccccc1)C(=O)N[C@@H](CCC(N)=O)C(=O)N[C@@H](CC(N)=O)C(=O)N[C@@H](CCCNC(=N)N)C(=O)N[C@@H](CCCNC(=N)N)C(=O)N[C@@H](CCSC)C(=O)N[C@@H](CCCCN)C(=O)N[C@@H](Cc1c[nH]c2ccccc12)C(=O)N[C@@H](CCCCN)C(=O)N[C@@H](CCCCN)C(=O)N[C@@H](CSC1CC(=O)N(CCC(=O)NCCOCCOC(=O)N[C@@H](CS)C(=O)N[C@H](C(=O)N[C@@H](CS)C(=O)N[C@H](C(=O)N[C@H](C(=O)N[C@@H](C)C(=O)N[C@@H](CS)C(=O)N[C@@H](C)C(=O)N[C@@H](CS)C(=O)N[C@H](C(N)=O)[C@@H](C)O)[C@@H](C)O)[C@@H](C)O)[C@@H](C)O)C1=O)C(N)=O (stereo not given in full) (I: X3-KILFQNRRMKWKKC-NH2 / II: [X2]CTCTTACACT-NH2; linker I:14-II:N via Succinimide(1-C2H4CO,3-yl)) | 32 mg/L | 4 to 8 mg/L | 16 mg/L | > 64 mg/L | 32 mg/L | 16 to 32 mg/L | < 1% | 32 mg/L | 16 mg/L | 8 to 16 mg/L | 64 mg/L | –
4 | CC[C@H](C)[C@H](NC(=O)[C@H](CCCCN)NC(=O)[C@H]([C@@H](C)CC)N(C(=O)[C@H](CCCNC(=N)N)NC(=O)CCCCCNC(=O)[C@@H](N)CCCNC(=N)N)C(=O)[C@H](CCCNC(=N)N)NC(=O)CCCCCNC(=O)[C@@H](N)CCCNC(=N)N)C(=O)N[C@@H](CC(C)C)C(=O)N[C@@H](Cc1ccccc1)C(=O)N[C@@H](CCC(N)=O)C(=O)N[C@@H](CC(N)=O)C(=O)N[C@@H](CCCNC(=N)N)C(=O)N[C@@H](CCCNC(=N)N)C(=O)N[C@@H](CCSC)C(=O)N[C@@H](CCCCN)C(=O)N[C@@H](Cc1c[nH]c2ccccc12)C(=O)N[C@@H](CCCCN)C(=O)N[C@@H](CCCCN)C(N)=O | 8 mg/L | 4 to 8 mg/L | 16 mg/L | 32 to 64 mg/L | 8 mg/L | > 64 mg/L | < 1% | 8 mg/L | 8 mg/L | > 64 mg/L | 64 mg/L | –
5 | CC[C@H](C)[C@H](NC(=O)[C@H](CCCCN)NC(=O)[C@H]([C@@H](C)CC)N(C(=O)[C@H](CCCNC(=N)N)NC(=O)CCCCCNC(=O)[C@@H](N)CCCNC(=N)N)C(=O)[C@H](CCCNC(=N)N)NC(=O)CCCCCNC(=O)[C@@H](N)CCCNC(=N)N)C(=O)N[C@@H](CC(C)C)C(=O)N[C@@H](Cc1ccccc1)C(=O)N[C@@H](CCC(N)=O)C(=O)N[C@@H](CC(N)=O)C(=O)N[C@@H](CCCNC(=N)N)C(=O)N[C@@H](CCCNC(=N)N)C(=O)N[C@@H](CCSC)C(=O)N[C@@H](CCCCN)C(=O)N[C@@H](Cc1c[nH]c2ccccc12)C(=O)N[C@@H](CCCCN)C(=O)N[C@@H](CCCCN)C(=O)N[C@@H](CS)C(=O)N[C@H](C(=O)N[C@@H](CS)C(=O)N[C@@H](C)C(=O)N[C@H](C(=O)N[C@@H](C)C(=O)N[C@@H](CS)C(=O)N[C@H](C(=O)N[C@@H](CS)C(=O)N[C@H](C(N)=O)[C@@H](C)O)[C@@H](C)O)[C@@H](C)O)[C@@H](C)O (X3-KILFQNRRMKWKKCTCATACTCT-NH2) | 16 mg/L | 32 mg/L | ≥ 64 mg/L | > 64 mg/L | 16 mg/L | > 64 mg/L | < 1% | 32 mg/L | 16 mg/L | > 64 mg/L | 8 mg/L | –
6 | CC[C@H](C)[C@H](NC(=O)[C@H](CCCCN)NC(=O)[C@H]([C@@H](C)CC)N(C(=O)[C@H](CCCNC(=N)N)NC(=O)CCCCCNC(=O)[C@@H](N)CCCNC(=N)N)C(=O)[C@H](CCCNC(=N)N)NC(=O)CCCCCNC(=O)[C@@H](N)CCCNC(=N)N)C(=O)N[C@@H](CC(C)C)C(=O)N[C@@H](Cc1ccccc1)C(=O)N[C@@H](CCC(N)=O)C(=O)N[C@@H](CC(N)=O)C(=O)N[C@@H](CCCNC(=N)N)C(=O)N[C@@H](CCCNC(=N)N)C(=O)N[C@@H](CCSC)C(=O)N[C@@H](CCCCN)C(=O)N[C@@H](Cc1c[nH]c2ccccc12)C(=O)N[C@@H](CCCCN)C(=O)N[C@@H](CCCCN)C(=O)N[C@@H](CSC1CC(=O)N(CCC(=O)NCCOCCOC(=O)N[C@@H](CS)C(=O)N[C@H](C(=O)N[C@@H](CS)C(=O)N[C@@H](C)C(=O)N[C@H](C(=O)N[C@@H](C)C(=O)N[C@@H](CS)C(=O)N[C@H](C(=O)N[C@@H](CS)C(=O)N[C@H](C(N)=O)[C@@H](C)O)[C@@H](C)O)[C@@H](C)O)[C@@H](C)O)C1=O)C(N)=O (stereo not given in full) | 8 to 16 mg/L | 16 to 32 mg/L | 32 to 64 mg/L | > 64 mg/L | 8 mg/L | > 64 mg/L | < 1% | 32 to 64 mg/L | 16 mg/L | > 64 mg/L | 2 to 4 mg/L | –
7 | CC[C@H](C)[C@H](NC(=O)[C@@H]1CCCN1C(=O)[C@H](CCCNC(=N)N)NC(=O)[C@@H]1CCCN1C(=O)[C@H](Cc1cnc[nH]1)NC(=O)[C@H](CO)NC(=O)[C@@H](NC(=O)[C@@H]1CCCN1C(=O)[C@H](CCCNC(=N)N)NC(=O)[C@@H]1CCCN1C(=O)[C@H](CO)NC(=O)[C@H](Cc1ccc(O)cc1)NC(=O)[C@@H]1CCCN1C(=O)[C@H](CCCNC(=N)N)NC(=O)[C@@H]1CCCN1C(=O)[C@H](CCCNC(=N)N)NC(=O)CCCCCNC(=O)[C@@H](N)CCCNC(=N)N)[C@@H](C)O)C(=O)N[C@@H](CCCNC(=N)N)C(=O)N[C@H](C(N)=O)C(C)C | > 64 mg/L | 32 to 64 mg/L | 32 to 64 mg/L | > 64 mg/L | > 64 mg/L | > 64 mg/L | < 1% | > 64 mg/L | 64 mg/L | > 64 mg/L | > 64 mg/L | –

Reference: ChEMBL document CHEMBL4390654, “Microwave-assisted solid-phase synthesis of antisense acpP peptide nucleic acid-peptide conjugates active against colistin- and tigecycline-resistant E. coli and K. pneumoniae” (Eur J Med Chem, 2019)
